Experimental data published in ChEMBL document CHEMBL2424585, “Biological evaluation of hyperforin and its hydrogenated analogue on bacterial growth and biofilm production” (2013).
≈ marks a conversion by molar mass, not a printed value. Calls of active or inactive are those of the source. No cut-off for these calls is given here.

What was measured:
Assay type in all cases: functional
[1] = test system: Staphylococcus aureus; assay: Antibacterial activity against Staphylococcus aureus RN4220 after 18 hrs by MTT assay; conditions: RN4220, 18 h
Procedure, shortened: (§1)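 Broth microdilution MIC per CLSI M7-A6. Serial 2-fold dilutions in cation-adjusted Mueller-Hinton broth (20 mg/L Ca2+, 10 mg/L Mg2+), ranging 16 to 0.25 μg/mL (DMSO stock) or 256 to 0.25 μg/mL (ethanol stock). Inoculum 5 × 10^5 cfu in saline. Incubated 37 °C, 18 h. Growth detected by MTT colour change. MIC = lowest concentration with no visible growth.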

[2] = test system: Enterococcus faecalis; assay: Antibacterial activity against Enterococcus faecalis ATCC 29212 after 18 hrs by XTT assay
Procedure, shortened: (§2)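 Mature biofilms grown in TSB + 2% glucose from ~10^5 cfu/mL: 4 h shaken adhesion at 37 °C, medium replaced, then 24 h at 37 °C. Rinsed with PBS, then serial dilutions (150–18.7 or 25–6.25 μg/mL; PEG-200 vehicle for one agent) added for 18 h at 37 °C with shaking. Viability read by XTT–menadione, 2 h dark, 492 nm. MBIC = lowest concentration with no detectable biofilm growth. Triplicate.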

[3] = test system: Enterococcus faecalis; assay: Antibacterial activity against Enterococcus faecalis ATCC 29212 assessed as reduction of microorganisms in biofilm at 37.5 ug/ml after 18 hrs by XTT assay relative to untreated control; parameters: scale not given: the % may be the effect or the level left
Procedure, shortened: (§3)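 Mature 24 h biofilms grown in TSB + 2% glucose were PBS-rinsed and exposed to the stated concentration for 18 h at 37 °C with shaking. Metabolic activity was then measured by XTT (1 mg/mL in PBS) with menadione, 2 h at 37 °C in the dark, absorbance 492 nm. Activity is expressed as OD relative to untreated TSB biofilms. Triplicate.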

[4] = test system: Staphylococcus aureus; assay: Antibacterial activity against methicillin-resistant Staphylococcus aureus Ig5 clinical isolate assessed as reduction of microorganisms in biofilm at 150 ug/ml after 18 hrs by XTT assay relative to untreated control; parameters: scale not given: the % may be the effect or the level left; procedure, shortened: as §3
[5] = test system: Staphylococcus aureus; assay: Antibacterial activity against Staphylococcus aureus ATCC 43300 assessed as reduction of microorganisms in biofilm at 37.5 ug/ml after 18 hrs by XTT assay relative to untreated control; parameters: scale not given: the % may be the effect or the level left; procedure, shortened: as §3
[6] = test system: Staphylococcus aureus; assay: Antibacterial activity against Staphylococcus aureus ATCC 29213 after 18 hrs by XTT assay; procedure, shortened: as §2
[7] = test system: Staphylococcus aureus; assay: Antibacterial activity against Staphylococcus aureus ATCC 29213 assessed as reduction of microorganisms in biofilm at 150 ug/ml after 18 hrs by XTT assay relative to untreated control; parameters: scale not given: the % may be the effect or the level left; procedure, shortened: as §3
[8] = test system: Staphylococcus aureus; assay: Antibacterial activity against methicillin-resistant Staphylococcus aureus Ig5 clinical isolate after 18 hrs by MTT assay; conditions: Ig5, 18 h; procedure, shortened: as §1
[9] = test system: Staphylococcus aureus; assay: Antibacterial activity against Staphylococcus aureus ATCC 29213 after 18 hrs by MTT assay; conditions: ATCC 29213, 18 h; procedure, shortened: as §1
[10] = test system: Staphylococcus aureus; assay: Antibacterial activity against Staphylococcus aureus XU212 after 18 hrs by MTT assay; conditions: XU212, 18 h; procedure, shortened: as §1
[11] = test system: Staphylococcus aureus; assay: Antibacterial activity against methicillin-resistant Staphylococcus aureus ATCC 43300 after 18 hrs by MTT assay; conditions: ATCC 43300, 18 h; procedure, shortened: as §1
[12] = test system: Escherichia coli; assay: Antibacterial activity against Escherichia coli ATCC 25922 after 18 hrs by MTT assay; procedure, shortened: as §1
[13] = test system: Staphylococcus aureus; assay: Antibacterial activity against Staphylococcus aureus ATCC 25923 after 18 hrs by MTT assay; conditions: ATCC 25923, 18 h; procedure, shortened: as §1
[14] = test system: Staphylococcus aureus; assay: Antibacterial activity against Staphylococcus aureus Ig5 assessed as reduction of microorganisms in biofilm at 37.5 ug/mL after 18 hrs by XTT assay relative to untreated control; parameters: scale not given: the % may be the effect or the level left; procedure, shortened: as §3
[15] = test system: Staphylococcus aureus; assay: Antibacterial activity against methicillin-resistant Staphylococcus aureus ATCC 43300 after 18 hrs by XTT assay; procedure, shortened: as §2
[16] = test system: Enterococcus faecalis; assay: Antibacterial activity against Enterococcus faecalis ATCC 29212 after 18 hrs by MTT assay; conditions: ATCC 29212, 18 h; procedure, shortened: as §1
[17] = test system: Staphylococcus aureus; assay: Antibacterial activity against methicillin-resistant Staphylococcus aureus Ig5 clinical isolate after 18 hrs by XTT assay; procedure, shortened: as §2
[18] = test system: Staphylococcus aureus; assay: Antibacterial activity against Staphylococcus aureus SA1199B after 18 hrs by MTT assay; procedure, shortened: as §1
[19] = test system: Staphylococcus aureus; assay: Antibacterial activity against Staphylococcus aureus EMRSA-15 after 18 hrs by MTT assay; conditions: EMRSA-15, 18 h; procedure, shortened: as §1
[20] = test system: Staphylococcus aureus; assay: Antibacterial activity against Staphylococcus aureus ATCC 29213 assessed as reduction of microorganisms in biofilm at 25 ug/ml after 18 hrs by XTT assay relative to untreated control; parameters: scale not given: the % may be the effect or the level left; procedure, shortened: as §3
[21] = test system: Staphylococcus aureus; assay: Antibacterial activity against methicillin-resistant Staphylococcus aureus Ig5 clinical isolate assessed as reduction of microorganisms in biofilm at 25 ug/ml after 18 hrs by XTT assay relative to untreated control; parameters: scale not given: the % may be the effect or the level left; procedure, shortened: as §3
[22] = test system: Enterococcus faecalis; assay: Antibacterial activity against Enterococcus faecalis ATCC 29212 assessed as reduction of microorganisms in biofilm at 25 ug/ml after 18 hrs by XTT assay relative to untreated control; parameters: scale not given: the % may be the effect or the level left; procedure, shortened: as §3
[23] = test system: Staphylococcus aureus; assay: Antibacterial activity against Staphylococcus aureus ATCC 43300 assessed as reduction of microorganisms in biofilm at 25 ug/ml after 18 hrs by XTT assay relative to untreated control; parameters: scale not given: the % may be the effect or the level left; procedure, shortened: as §3

| SMILES | MIC [1] [mg/L] | MBIC [2] [µg/mL] | MBIC [6] [µg/mL] | MIC [8] [mg/L] | MIC [9] [mg/L] | MIC [10] [mg/L] | MIC [11] [mg/L] | MIC [12] | MIC [13] [mg/L] | MBIC [15] [µg/mL] | MIC [16] [mg/L] | MBIC [17] [µg/mL] | MIC [18] [mg/L] | MIC [19] [mg/L] | other results |
| --- | --- | --- | --- | --- | --- | --- | --- | --- | --- | --- | --- | --- | --- | --- | --- |
| C1CCC(NC2CCCCC2)CC1.CC(C)CCC[C@]1(C)[C@@H](CCC(C)C)C[C@@]2(CCC(C)C)C(=O)[C@]1(C(=O)C(C)C)C(=O)C(CCC(C)C)=C2O [OCTAHYDROHYPERFORIN DICYCLOHEXYLAMMONIUM SALT] | 1 | 37.5 | 150 | 4 | 4 | 1 | 4 | inactive | 4 | 37.5 | 4 | 37.5 | 4 |  | Activity [3]: 45%; Activity [4]: 45%; Activity [5]: 47%; Activity [7]: 52%; Activity [14]: 52% |
| CCn1cc(C(=O)O)c(=O)c2cc(F)c(N3CCNCC3)cc21 [NORFLOXACIN] | 1 (≈ 3.13 µM) |  |  | 2 (≈ 6.26 µM) | 2 (≈ 6.26 µM) | 4 (≈ 12.5 µM) | 4 (≈ 12.5 µM) |  | 2 (≈ 6.26 µM) |  | 4 (≈ 12.5 µM) |  | 32 (≈ 100 µM) | 0.5 (≈ 1.57 µM) | MIC ([12]; ATCC 25922, 18 h): 0.12 mg/L (≈ 0.376 µM) |
| C1CCC(NC2CCCCC2)CC1.CC(C)=CCC[C@]1(C)[C@@H](CC=C(C)C)C[C@]2(CC=C(C)C)C(=O)C(CC=C(C)C)=C(O)[C@@]1(C(=O)C(C)C)C2=O |  | 25 | 25 | 1 | 1 | 0.5 | 1 | inactive | 1 | 25 | 1 | 25 | 2 | 2 | Activity [20]: 45%; Activity [21]: 33%; Activity [22]: 34%; Activity [23]: 21% |
